Data: publication PMC6409185 (Investigational new drugs, 2018)

Key:
Format in all cases: biochemical
Settings in all cases: relaxation assay in the presence of 100 μM compound
Calf Topo I (cTopo I) = assay: Relaxation assay for eukaryotic Topo I
In short: (§1)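 Commercial calf or human Topo I, 1 unit (the amount that fully relaxes 0.3 μg supercoiled pBR322), with 0.3 μg supercoiled pBR322 and test compound in 50 mM Tris-HCl pH 7.5, 100 mM NaCl, 10 mM MgCl2, 1 mM DTT, 50 μg/ml BSA. Run 15 min at 37°C, stopped with 25 mM EDTA. Products run on 1.2% agarose in TAE (2 V/cm, 15 h), stained with ethidium bromide, imaged and quantified.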

E. coli Topo I = E. coli Topo I (Escherichia coli, UniProt P06612); assay: Relaxation assay with E. coli Topo I
hTopo I = target: T1, hTopo I (Homo sapiens, UniProt P11387); assay: Relaxation assay for eukaryotic Topo I
T1 sequence (P11387 1-765): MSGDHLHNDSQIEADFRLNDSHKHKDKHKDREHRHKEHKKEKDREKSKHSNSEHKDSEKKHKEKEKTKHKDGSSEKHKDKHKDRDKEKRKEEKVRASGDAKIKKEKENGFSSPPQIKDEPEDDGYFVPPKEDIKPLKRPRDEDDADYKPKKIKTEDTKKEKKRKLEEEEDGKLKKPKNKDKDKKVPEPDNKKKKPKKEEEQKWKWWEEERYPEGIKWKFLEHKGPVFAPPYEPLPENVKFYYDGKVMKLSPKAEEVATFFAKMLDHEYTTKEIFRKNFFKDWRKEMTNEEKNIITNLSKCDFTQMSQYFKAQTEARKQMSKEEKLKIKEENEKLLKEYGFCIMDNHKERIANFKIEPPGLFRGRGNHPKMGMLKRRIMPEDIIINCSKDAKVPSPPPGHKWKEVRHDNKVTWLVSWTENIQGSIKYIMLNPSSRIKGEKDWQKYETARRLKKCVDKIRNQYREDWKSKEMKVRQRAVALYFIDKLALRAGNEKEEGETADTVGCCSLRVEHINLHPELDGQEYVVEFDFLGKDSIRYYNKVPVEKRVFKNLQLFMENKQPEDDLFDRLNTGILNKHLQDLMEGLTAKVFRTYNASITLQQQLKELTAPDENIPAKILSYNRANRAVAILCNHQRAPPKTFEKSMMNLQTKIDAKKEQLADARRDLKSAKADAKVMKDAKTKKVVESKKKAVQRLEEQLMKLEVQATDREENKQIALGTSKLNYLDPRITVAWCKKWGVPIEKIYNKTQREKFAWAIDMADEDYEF
In short: as §1

Sequence of E. coli Topo I (P06612 whole entry): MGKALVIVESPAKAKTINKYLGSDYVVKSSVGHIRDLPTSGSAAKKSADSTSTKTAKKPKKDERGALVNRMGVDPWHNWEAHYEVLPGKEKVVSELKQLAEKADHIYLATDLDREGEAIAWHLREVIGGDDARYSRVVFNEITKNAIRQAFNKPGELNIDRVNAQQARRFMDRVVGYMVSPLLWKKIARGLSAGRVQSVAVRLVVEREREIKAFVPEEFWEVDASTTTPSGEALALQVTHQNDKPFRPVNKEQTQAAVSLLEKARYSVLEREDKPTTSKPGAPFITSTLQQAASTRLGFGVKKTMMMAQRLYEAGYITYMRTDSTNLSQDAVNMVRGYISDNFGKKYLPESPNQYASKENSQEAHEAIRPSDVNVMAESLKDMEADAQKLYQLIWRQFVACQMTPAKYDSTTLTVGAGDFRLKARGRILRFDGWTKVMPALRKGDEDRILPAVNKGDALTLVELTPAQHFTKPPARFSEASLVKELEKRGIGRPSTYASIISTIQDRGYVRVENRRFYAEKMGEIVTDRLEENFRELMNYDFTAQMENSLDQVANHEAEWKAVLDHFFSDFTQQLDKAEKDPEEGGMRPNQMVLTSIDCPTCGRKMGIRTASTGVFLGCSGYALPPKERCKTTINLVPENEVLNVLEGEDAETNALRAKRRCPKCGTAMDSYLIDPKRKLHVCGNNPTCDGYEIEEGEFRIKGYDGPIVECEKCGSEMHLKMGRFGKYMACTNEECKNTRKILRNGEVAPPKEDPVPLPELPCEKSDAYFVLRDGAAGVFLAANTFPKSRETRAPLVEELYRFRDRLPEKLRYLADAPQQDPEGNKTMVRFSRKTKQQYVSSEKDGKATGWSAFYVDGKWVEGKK

COc1c(N2CC[C@@H](CN)C2)c(F)cc2c(=O)c(C(=O)O)cn(C3CC3)c12 [UING-5-249]
No^2: inhibition of cTopo I (Calf Topo I (cTopo I)) | inhibition of E. coli Topo I (E. coli Topo I) | inhibition of hTopo I (hTopo I)
